Test: Toxicity liver stage against HepG2, at 10uM
Type: cell-based
Parameters: test concentration 10 uM, cell line HepG2-A16-CD81EGFP
Details: human, HepG2-A16-CD81EGFP cells; read-out: INHIBITION
In short: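 Uninfected HepG2-A16-CD81EGFP cells, 3 × 10^3 per well, 1536-well, plated on prespotted compound at 10 μM final, parasite-free screening media added to match infected plates; puromycin 10 μM positive, DMSO 0.5% negative; run in parallel with 48 h PbLuc assay at 37 °C, 5% CO2; viability by CellTiter-Glo luminescence, normalized to controls.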

SMILES	cytotoxicity at 10 µM
Cc1ccn(CCC(=O)NCc2ccc(C)o2)n1	-2.96%
Cc1sc(NS(=O)(=O)c2ccccc2)nc1C(=O)NC1CC1	5.73%
COC(=O)CC(c1cccs1)c1oc(C)cc(=O)c1O (stereo not given)	2.99%
Cc1ccccc1OCC(=O)NCC(c1ccc(N(C)C)cc1)N(C)C (stereo not given)	-30.2%
CC(C)NC(=O)Cn1cc(OCc2ccc(F)cc2)c(=O)cc1CO	4.74%
COc1cccc(CNC(=O)NC2(c3nc(C)no3)CCCCC2)c1	4.04%
O=C(c1cnccn1)N1CCC(Oc2ncccc2Cl)CC1	0.566%
CC(=O)NCC(=O)NCC1Cn2nnc(-c3cccc(F)c3)c2CO1 (stereo not given)	-6.77%
CC(=O)N1CC2(CCN(C(=O)c3ccoc3)C2)C1	6.47%
O=c1[nH]nc2c(S(=O)(=O)N3CCOCC3)cccn12	-1.7%
CC(CC(=O)O)CC(=O)Nc1sc2c(c1C(N)=O)CCc1ccccc1-2 (stereo not given)	8.26%
CCOc1cc(=O)n2c(c1C(=O)OCc1ccc(OC)cc1)CCCC2	5.95%
COC(=O)CC(c1ccc(OC)c(OC)c1)c1oc(C)cc(=O)c1O (stereo not given)	16.8%
Cc1ccc(C2CCCCCN2Cc2cn(C)nc2C)s1 (stereo not given)	-6.47%
CC1CCCN(C(=O)c2ccn(COc3ccccc3)n2)C1 (stereo not given)	9.43%
CCCc1nc(NCCCn2cccn2)c2c(n1)c(C)nn2CC	7.88%
CCn1nc(C)c(NC(=O)c2nnn(Cc3ccccc3)c2OC)c1C	13.9%
COc1ccc2c(c1)c(-c1nc(C)ncc1CN)cn2C	21.7%
CCn1c(C)nc2cc(NC(=O)CC3CCCCO3)ccc21 (stereo not given)	5.36%
O=C1NCc2ccccc2CC12CCCN(CCCc1ccccc1)C2 (stereo not given)	10.3%
O=C(c1ccc(Cl)cc1)N1CCC(N2CCCCC2=O)CC1	7.3%
Cn1ccnc1Sc1ncc(C(=O)N2CCCCC2)cc1Cl	-61%

SMILES	cytotoxicity at 10 µM
COc1cc(CNc2nc(C3CC3)no2)cc(OC)c1OC	-0.291%
Cn1c(CS(=O)(=O)Cc2cccc(Cl)c2)cc(=O)n(C)c1=O	8.17%
O=C(CCNc1ccccc1)NC1CCN(C(=O)C2CCCCC2)CC1	6.72%
CC(C)(C)C(=O)N1CCCN(c2ncnc3nc(N)ccc23)CC1	3.39%
CCOC1CCN(C(=O)NCc2ccc(C(=O)N(C)C(C)C)cc2)CC1	-6.55%
CCN1CCC(NC(=O)N(C)Cc2csc3ccccc23)CC1	-45%
CC(C)Oc1ccccc1CNC(=O)N(C)CC(F)F	-41.5%
CCS(=O)(=O)N1CCc2c(cccc2NCc2ncc[nH]2)C1	-42.9%
NC(=O)N1CCCC(C(=O)NCCOc2ccc(F)c(F)c2)C1 (stereo not given)	2.94%
O=C(c1c(F)cccc1Br)N1CCCOCC1	6.69%
CCN(Cc1ccc2c(c1)OCO2)c1ncc(S(N)(=O)=O)s1	8.14%
CC(=O)N1CCN(CC(=O)NCCCN(C)c2ccccc2)CC1	8.21%
COc1cc2nc(NCc3ccc(C)nc3)nc(N)c2cc1OC	2.94%
CN(C)c1cc(C(=O)NC2(c3cccc(F)c3)CCOCC2)ccn1	-1.31%
O=C(NCCCO)Nc1cccc(I)c1	-6.1%
Cc1cc(C)n(CCC(=O)OCC(=O)N2CCc3sccc3C2)n1	8.52%
CCCc1[nH]n(C)c(=N)c1-c1ccc2c(c1)OCO2	-51.5%
CCN(C(=O)CN1CCC(c2n[nH]c(C3CC3)n2)CC1)C1CC1	-2.07%
O=S(=O)(Nc1c(F)cccc1N1CCCC1)c1cncc(F)c1	3.22%
CC1(C)CN=C(N2CCN(CC3CCCCO3)CC2)S1 (stereo not given)	-1.61%
CCn1nc(C)cc1C(=O)NCc1noc(C(C)(C)C)n1	8.7%
CC(C)(C)C(=O)N1CCN(Cn2nccc2-c2cccnc2)CC1	8.27%

SMILES	cytotoxicity at 10 µM
CC(C)NC(=O)CC(C)NCc1cc(Cl)ccc1F (stereo not given)	-40%
CNC(=O)Cn1cc(C#N)c(=O)c2cc(Br)ccc21	23.7%
CCOc1cc(F)ccc1NS(=O)(=O)c1cc(C)c(C(=O)O)s1	-10%
CN1CCN(C)C2(CCN(C(=O)CC(F)(F)F)CC2)C1=O	1.24%
CCN1CC2(CC1=O)CN(C(=O)NC(C)C)CCN(C(=O)NC(C)C)C2	-1.73%
CC(C)n1nc(CN2CCCC2=O)c2c1CN(C(=O)c1ccno1)C2	3.39%
CCOCc1nn(C)c2c1CN(CCO)CC2	-103%
Cc1ccc(N2CC[C@H](OCC3CC3)[C@@H]2Cc2ccncc2)nn1	8.13%
Cc1cnc(N2CCCC3(COCCN(c4nccs4)C3)C2)nc1 (stereo not given)	-112%
Cc1nn(C)cc1C(C)Nc1ncnc2sccc12 (stereo not given)	14.1%
CNc1ncc(C(=O)N2CCC3(CC2)Nc2ccccc2NC3=O)cn1	1.02%
COc1cc2c(cc1C1CC(=O)NCc3nc(N(C)C)sc31)CCC2 (stereo not given)	1.16%
COc1ccccc1-n1nc(-c2ccco2)n(CC(=O)NC2CC2)c1=O	0.355%
COc1cccc(C(C(=O)O)N2CCCN(c3ccnc(C)c3)CC2)c1 (stereo not given)	4.98%
O=C(O)c1cc(-c2ccoc2)cc(S(=O)(=O)NCc2ccccn2)c1	-47.6%
Cc1ccc(C(C)NCc2cn(CCC(N)=O)c3ccccc23)cc1C (stereo not given)	-1.69%
CSc1nccc(N2CCCC(c3nccn3C(C)C)C2)n1 (stereo not given)	7.72%
O=C(NCc1c(F)cccc1Cl)c1cc(CN2CCCC(O)C2)on1 (stereo not given)	-44.9%
CC(C)N1C[C@H](NC(=O)c2coc(COc3cccc(F)c3)n2)[C@@H](O)C1	-145%
Cc1cc(C)c2c(c1)NC(=O)C2CC(=O)O (stereo not given)	9.13%
c1ncc(-c2cn(CCSc3cnn[nH]3)nn2)cn1	-41.7%
Cc1ncsc1CCC(=O)NC1CCN(Cc2cccs2)CC1	-3.09%

SMILES	cytotoxicity at 10 µM
CCCc1nc(N2CCCN3CCC[C@H]3C2)c2cnn(C)c2n1	-129%
N[C@H]1CN(CCOc2ccc(F)cc2)C[C@@H]1C1CC1	-1.93%
COCCN(CC1CCCO1)C(=O)CCNC(=O)c1ccccc1F (stereo not given)	-41.7%
Cn1ncc2c(N3CCN(CCC(N)=O)CC3)nc(C3CCCC3)nc21	-2.45%
CCC(=O)c1ccc(OCC(=O)NC(C)Cc2cc(C)n[nH]2)cc1 (stereo not given)	-39.7%
Cn1ncc(N2CCN(Cc3ccc(S(C)(=O)=O)cc3)CC2)cc1=O	-1.44%
Cc1ccc(C(=O)O)cc1CNC(=O)CN1CC[C@](C)(O)C(C)(C)C1	-4.18%
Cc1ccc(CCNc2ncc(C)c(-c3ccnn3C)n2)s1	9.68%
COCc1nc(CN2C(=O)OC[C@@H]2C(C)C)no1	-12.4%
COC(=O)N1CCN(C(=O)c2ccc(C)c(N3CCNC3=O)c2)CC1	3.76%
CC(c1cccnc1)N(C)Cc1cc2cc3c(cc2[nH]c1=O)OCO3 (stereo not given)	9.27%
CC(C)CC(O)C1CCN(C(=O)c2ccc(C(C)C)[nH]c2=O)CC1 (stereo not given)	3.25%
Cc1ccsc1CN1CC2(CCN(C(=O)C3CC3)CC2)CC1C(=O)O (stereo not given)	3.24%
COc1ccc(OC)c(C2CCN(C3CCN(C(C)=O)CC3)C2)c1 (stereo not given)	-3.2%
Cc1ccc(N2CCC(CCN3CCCC3=O)CC2)nn1	6.35%
CNC(=O)c1noc(CN2CC[C@](C)(O)[C@H](C)C2)n1	-37.5%
Cc1[nH]nc(CCC(=O)N2CCc3ncnc(NCCO)c3CC2)c1C	-0.781%
COc1ccc2cc(C(=O)N3CC[C@H](CO)[C@H](O)C3)n(C)c2c1	-7.03%
O=C1CCC(CCC(=O)N2CCCC2c2nccs2)=NN1 (stereo not given)	4.06%
COc1cccc(C)c1C(=O)N1CCc2ncnc(NCCO)c2CC1	5.69%
CC(C)N1CCN(C(=O)Nc2cnc3c(cnn3C(C)C)c2)CC1	6.23%
O=C(c1cc(C2CC2)on1)N1CCCC(n2cccn2)C1 (stereo not given)	-4.04%

SMILES	cytotoxicity at 10 µM
O=C(Cn1nc(-c2ccc(F)cc2)oc1=O)NCCc1ccccc1	-13.5%
Cc1cc(C2CCCN2Cc2nc3c(cnn3C)c(=O)[nH]2)on1 (stereo not given)	-10.7%
Cc1nn(C)c(C)c1CCC(=O)N1CCCC(n2cncn2)C1 (stereo not given)	-1.4%
Cc1ccc(-c2nc(CCNC(=O)NCC(C)(C)C(N)=O)co2)cc1	-10.1%
Cc1nn(C)c(N(C)C)c1CNCc1ccccc1Cn1ccnc1	-15.3%
Cc1ccccc1OCCN1CCn2c(C)nnc2C1	-2.78%
Cc1ccc(C(=O)N2CCC(c3n[nH]c(C4CC4)n3)CC2)cc1F	-5.5%
CCn1nc(C)c(-c2cncn2CCN(C)C2CCCC2)c1C	4.83%
CCN1CCc2cc(-c3cncn3CCNC3CCS(=O)(=O)C3)ccc21 (stereo not given)	-1.59%
c1cc2c(cc1C1(CNC3=NCCN3)CCCC1)OCCO2	11%
c1ccc(CN2C[C@H]3CCC[C@@]3(COCC3CC3)C2)nc1	1.55%
O=C(NCc1cccs1)[C@@H]1CC[C@@H]2[C@@H](CCN2C2CCOCC2)O1	0.37%
c1cnc(-c2noc(C3CN(Cc4ccc5c(c4)CCO5)C3)n2)nc1	0.488%
c1cc(CN2CC[C@@H]3CN(c4cnccn4)C[C@@H]3C2)ccn1	-119%
Cn1cccc1C(=O)N1CC[C@H]2[C@H]1CCN2CC1CCOCC1	-4.81%
Cn1cc(N2CC3(CCN(Cc4ccoc4)CC3)OCC2=O)cn1	-1.66%
Fc1ccccc1CN1C[C@@H]2CN(Cc3cccnc3)CCO[C@@H]2C1	9.2%
Cn1ccc(C(=O)N2C[C@@H]3CN(CC4CC4)CCO[C@@H]3C2)n1	14.9%
O=C(NCc1cccnc1)c1nc2c(s1)CCCN2C(=O)C1CC1	-93%
Cc1nc(CN2CCc3ncnc(-c4ccncc4)c3CC2)cs1	-70%
Cc1ccc(-c2n[nH]cc2CNCC2CCN(CC(F)(F)F)C2)o1 (stereo not given)	6.99%
O=C([C@@H]1CSCN1)N1CCC2(CC1)CNCc1ccccc12	-2.08%
